Source: ChEMBL document CHEMBL4665894, “Driving Potency with Rotationally Stable Atropisomers: Discovery of Pyridopyrimidinedione-Carbazole Inhibitors of BTK” (ACS Med Chem Lett, 2020)
Several values for one entry are separate records, joined by “and”; a condition that tells them apart may be missing. Equal entries are not always repeated.

Key:
[1] = biological target: T1, Tyrosine-protein kinase BTK (Homo sapiens, UniProt Q06187); experiment: Inhibition of BTK in human whole blood assessed as reduction in goat anti human IgM/human IL4-stimulated CD69 cell surface expression on peripheral B cells incubated for 18 hrs by FACS analysis; type: tissue-based
T1 sequence (Q06187 whole entry): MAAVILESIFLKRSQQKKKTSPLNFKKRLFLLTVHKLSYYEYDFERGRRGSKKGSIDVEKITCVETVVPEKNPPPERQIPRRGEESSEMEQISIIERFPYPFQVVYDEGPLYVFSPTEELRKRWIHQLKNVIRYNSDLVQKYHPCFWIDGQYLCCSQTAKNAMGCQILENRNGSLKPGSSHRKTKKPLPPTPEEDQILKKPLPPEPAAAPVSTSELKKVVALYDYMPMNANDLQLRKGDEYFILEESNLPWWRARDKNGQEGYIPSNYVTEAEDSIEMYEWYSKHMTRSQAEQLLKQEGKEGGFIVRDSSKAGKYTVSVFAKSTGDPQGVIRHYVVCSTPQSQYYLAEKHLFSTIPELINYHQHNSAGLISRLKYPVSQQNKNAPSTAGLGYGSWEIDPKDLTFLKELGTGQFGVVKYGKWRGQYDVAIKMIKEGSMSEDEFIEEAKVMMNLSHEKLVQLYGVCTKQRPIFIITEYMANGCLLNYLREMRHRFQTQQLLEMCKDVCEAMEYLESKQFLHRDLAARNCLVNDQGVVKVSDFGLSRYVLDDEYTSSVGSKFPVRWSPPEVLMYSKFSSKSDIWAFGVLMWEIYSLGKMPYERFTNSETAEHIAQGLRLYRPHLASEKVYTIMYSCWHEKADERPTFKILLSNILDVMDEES

[2] = AUC in mouse at 10 mg/kg, PO; type: ADME, organism-based; design: dose 10 mg/kg; details: in vivo
[3] = biological target: T1, Tyrosine-protein kinase BTK; experiment: Inhibition of BTK in human Ramos B cells assessed as reduction in goat anti human IgM-stimulated calcium flux preincubated for 1 hr followed by goat anti human IgM addition and measured for 180 secs by FLIPR assay; type: cell-based
[4] = organism: Homo sapiens; experiment: Selectivity ratio of IC50 for JAK2 (unknown origin) to IC50 for recombinant full-length His-tagged human BTK expressed in baculovirus expression system
[5] = Cmax in mouse at 10 mg/kg, PO; type: ADME, organism-based; design: route oral, dose 10 mg/kg; details: in vivo
[6] = Glutathione reactivity in human liver microsomes assessed as GSH-adduct formation at 10 uM incubated for 60 mins; type: ADME; details: 1 h
[7] = Stability of the compound in human whole blood assessed drug degradation at 0.5 uM incubated for 2 hrs; type: ADME, tissue-based; details: read-out: Drug degradation
Summary of the method: (§1)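 Test compound spiked into human whole blood at 0.5 µM and incubated; remaining parent tracked over time, with samples at 10 min and at 2 h.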

[8] = biological target: T1, Tyrosine-protein kinase BTK; experiment: Inhibition of recombinant full-length His-tagged human BTK expressed in baculovirus expression system using fluoresceinated peptide as substrate incubated for 60 mins by fluorescence assay
[9] = Stability of the compound in human whole blood assessed drug degradation at 0.5 uM incubated for 10 mins; type: ADME, tissue-based; details: read-out: Drug degradation; summary of the method: as §1
[10] = test system: B cell; experiment: Antiproliferative activity against anti-IgM/IgG-induced human peripheral B cells; type: functional, cell-based
Summary of the method: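 B cell receptor stimulation of human peripheral B cells with anti-IgM/IgG (proliferation read-out), of human whole blood with anti-IgM (CD69 surface expression), and of mouse whole blood with anti-IgM/IgG (CD69 surface expression). IC50 reported as the mean of at least three determinations; for line 9 a single determination is also reported.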

SMILES | IC50 [1] | AUC [2] | IC50 [3] | Ratio IC50 [4] | Cmax [5] | Stabilty [6] | metabolised at 2 h, 0.5 µM [7] | IC50 [8] | metabolised at 10 min, 0.5 µM [9] | IC50 [10]
COc1cccn2c(=O)n(-c3cccc(-c4ccc(C(N)=O)c5[nH]c6cc(C(C)(C)O)ccc6c45)c3C)c(=O)cc12 | 140 nM | 4 µM·h | 19 nM | 1900 | 1300 nM | – | – | – | – | –
Cc1c(-c2ccc(C(N)=O)c3[nH]c4cc(C(C)(C)O)ccc4c23)cccc1-n1c(=O)cc2cc(Cl)ccn2c1=O | 3000 nM | – | 3.1 nM | 1500 | – | Unstable | 100% | 0.49 nM | > 85% | –
COc1ccn2c(=O)n(-c3cccc(-c4ccc(C(N)=O)c5[nH]c6cc(C(C)(C)O)ccc6c45)c3C)c(=O)cc2c1 | 140 nM | 3.9 µM·h | 19 nM | 1600 | 1300 nM | – | – | – | – | –
Cc1c(-c2ccc(C(N)=O)c3[nH]c4cc(C(C)(C)O)ccc4c23)cccc1-n1cnc2ccccc2c1=O | – | 80 µM·h | – | – | – | – | – | – | – | 8 nM

Second part, led by results:

IC50 [1] | AUC [2] | IC50 [3] | Ratio IC50 [4] | Cmax [5] | Stabilty [6] | metabolised at 2 h, 0.5 µM [7] | IC50 [8] | metabolised at 10 min, 0.5 µM [9] | SMILES | IC50 [10]
120 nM and 78 nM and 69 nM | 23 µM·h | 12 nM and 18 nM and 13 nM | 1400 and 1100 and 2500 | 3500 nM | Stable | – | – | – | Cc1c(-c2ccc(C(N)=O)c3[nH]c4cc(C(C)(C)O)ccc4c23)cccc1-n1c(=O)cc2c(Cl)cccn2c1=O | –
75 nM and 91 nM and 79 nM | 28 µM·h | 19 nM and 18 nM and 14 nM | 1100 and 500 and 870 | 5200 nM | – | – | 0.86 nM | – | Cc1c(-c2ccc(C(N)=O)c3[nH]c4cc(C(C)(C)O)ccc4c23)cccc1-n1c(=O)cc2c(F)cccn2c1=O | –
